Bioassay records deposited in PubChem BioAssay by Johns Hopkins Ion Channel Center.
RGS4 block: human RGS4 inhibition | P49798 | HEK293 M3R/RGS4 inducible, Fluo-4 calcium flux; hits give high values; triggered by carbachol at its EC20 | B-score at 10 µM | 310,000 tested, 0.45% active | AID 463165;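 active = B-score, a plate-corrected calcium signal, over three deviations above library mean, with baseline fluorescence within five deviations of library mean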;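 also: RGS4 expression induced by doxycycline in cells with stable M3 receptor; B-score is computed from the integrated fluorescence ratio over baseline after carbachol; higher B-score means a larger calcium signal and so more RGS4 inhibition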
Target sequence (P49798 whole entry, looked up): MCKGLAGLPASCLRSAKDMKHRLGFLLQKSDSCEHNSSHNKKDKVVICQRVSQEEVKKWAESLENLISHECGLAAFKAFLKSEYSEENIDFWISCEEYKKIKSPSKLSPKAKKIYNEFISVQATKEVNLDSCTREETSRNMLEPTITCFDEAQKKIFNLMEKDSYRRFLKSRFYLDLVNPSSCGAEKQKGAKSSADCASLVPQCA
MrgX1 ag: agonists of human MrgX1 receptor. 310,000 tested, 0.44% active. AID 588627. MrgX1-HEK293 cells, Fluo-4 calcium fluorescence, agonist mode; hits give high values. B-score at 10 µM. Q96LB2;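 active = calcium response B-score plate-corrected fluorescence ratio at least 3 library SD, with starting fluorescence B-score inside 5 SD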
Target sequence (Q96LB2 whole entry, looked up): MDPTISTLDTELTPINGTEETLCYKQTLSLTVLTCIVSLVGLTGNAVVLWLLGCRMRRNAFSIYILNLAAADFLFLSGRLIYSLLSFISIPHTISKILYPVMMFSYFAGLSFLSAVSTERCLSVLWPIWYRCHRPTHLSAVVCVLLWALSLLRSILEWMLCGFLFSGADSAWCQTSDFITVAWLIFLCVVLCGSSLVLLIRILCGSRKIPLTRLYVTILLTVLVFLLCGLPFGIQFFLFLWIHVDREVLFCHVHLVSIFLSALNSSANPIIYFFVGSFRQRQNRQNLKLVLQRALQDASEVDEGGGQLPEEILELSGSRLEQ
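System – MrgX1-expressing HEK293 cells · Incubation – cells plated overnight, dye loaded 0.5 h 37 °C, 0.5 h room temperature · Technique – kinetic Fluo-4 NW fluorescence of intracellular calcium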
RGS4 act: potentiators or activators of RGS4; HEK293 M3R/inducible RGS4, carbachol calcium flux Fluo4; hits give low values; 310,000 tested, 0.92% active; B-score at 10 µM;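 active = B-score of the integrated calcium signal more than 4 SD below the library mean, with starting fluorescence not abnormally high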;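 also: negative B-score means reduced calcium response which marks RGS4 activation or potentiation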
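System – HEK293 FlpIn-TREx cells, stable M3R, doxycycline-inducible RGS4 · Reagent – ECmax carbachol challenge · Times – compound preincubation 20 min at room temperature before agonist · Technique – Fluo4 fluorescence kinetic imaging of calcium · Measure – B score of integrated Fluo4 ratio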
MrgX1 antag: antagonists of human MrgX1 receptor; 310,000 tested, 1.3% active; B-score at 10 µM; AID 588676; MRGX1-HEK293 calcium flux, Fluo-4, BAM8-22 antagonism; hits give low values;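 active = calcium-response B-score plate-corrected more than 3 library SD below zero, starting fluorescence within 5 deviations, no agonist response on first addition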;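 also: peak minus trough fluorescence over baseline after final BAM8-22 challenge near maximal dose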
MrgX1 allo act: allosterically activates human MrgX1 receptor signaling. MrgX1-HEK293, Fluo-4 calcium flux, FDSS; hits give high values. 310,000 tested, 0.63% active. Q96LB2. B-score at 10 µM;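 active = plate-corrected calcium response at least 3 library SD above typical, normal starting fluorescence, not activating the receptor alone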;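 also: compound read alongside a low EC10 to EC30 dose of BAM8-22 agonist; peak minus trough fluorescence over baseline measured at the second addition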
* marks the source's active call; other numbers are inactive results; i = inactive; nt = no result given. The list is not random: actives were taken first. Their share in the collection is about 3.5%.

SMILES	RGS4 block	MrgX1 ag	RGS4 act	MrgX1 antag	MrgX1 allo act
O=C1COc2ccc(C(=O)/C=C/c3ccccc3)cc2N1	i	32.8*	i	i	i
COc1ccc(C(=O)N/N=C/c2sc3ccccc3c2O)cc1	i	39.4*	i	i	i
O=c1c2ccccc2ncn1-c1ccccc1[N+](=O)[O-]	i	i	i	i	12.5*
O=C(Nc1ccc(-c2ccc(N3CCCCC3)nn2)cc1)c1ccco1	i	i	i	i	i
COc1ccc(-c2cc(C(=O)NNC(=S)NC(=O)c3c(-c4ccccc4)noc3C)[nH]n2)cc1	i	i	i	i	i
O=[N+]([O-])c1ccc(N/N=C/c2ccccc2O)cc1	i	i	i	-4.89*	i
Cc1cc(C=C2C(=O)c3ccccc3C2=O)c(C)n1-c1ccc(C(=O)O)cc1	i	i	i	i	i
Cc1ccc(-c2csc(NC(=O)COC(=O)c3cccc(S(=O)(=O)N4CCOCC4)c3)n2)cc1	i	i	i	-4.85*	i
Cc1ccc(-n2nnnc2-c2cccc(C)c2)cc1	i	i	i	i	i
CC1=C(C)CC(C(=O)NCc2c(F)cccc2Cl)C(C(=O)O)C1 (stereo unspecified)	i	i	i	i	i
Nc1c(/C=C2\C=Nc3ccccc32)c(=O)nc2sc(CC(=O)N3CCOCC3)nn12	i	i	i	i	10.1*
CN(C)CCCNC(=O)/C(=C/c1ccc(-c2ccc([N+](=O)[O-])cc2)o1)NC(=O)c1ccccc1	i	i	i	-5.72*	i
Cc1cc(/C=c2\sc3nc4ccccc4n3c2=O)c(C)n1-c1ccc(C(=O)O)cc1	i	nt	-7.34*	nt	nt
CCN(CC)CCNC(=O)CSc1c2c(nc3cc(Cl)ccc13)CCCC2	i	i	-7.32*	i	i
O=C(NCCn1cccn1)C1CCC(=O)N(CCc2ccccc2)C1 (stereo unspecified)	i	i	i	i	i
COc1ccc(CN=CC2=C(O)CNC2=O)cc1	i	i	i	i	i
N=c1oc2c3c4c(cc2cc1C(=O)Nc1ccccc1)CCCN4CCC3	i	i	-9.26*	i	i
Cc1ccc(Cl)cc1N1CCN(C(=O)CSc2nnc3n2C(C)(C)Cc2ccccc2-3)CC1	i	i	-7.03*	-9.5*	i
Cc1cc(C(=O)CSc2nnc(-c3ccccc3F)o2)c(C)n1Cc1cccs1	i	i	i	-6.04*	i
CC(=O)Nc1ccc(S(=O)(=O)N2CCC(c3nc4ccc(C)cc4[nH]3)CC2)cc1	i	i	i	i	i
CCN1CCN(Cc2c(O)ccc3c2O/C(=C\c2ccccc2)C3=O)CC1	i	i	-8.31*	i	i
CCOc1ccc(CCNc2nc3ccc(C)cc3n3cnnc23)cc1OCC	i	i	i	i	i
O=C(NOC(=O)c1c(F)cccc1Cl)c1ccc(Cl)c(Cl)c1	i	i	i	i	i
Cc1onc(-c2c(Cl)cccc2Cl)c1C(=O)NN1CCCCCC1	i	i	-8.44*	i	i
CCOC(=O)c1cc2c(=O)n3ccccc3nc2n(Cc2ccco2)c1=NC(=O)c1cccc(OC)c1	i	i	-7.43*	-5.8*	i
SMILES	RGS4 block	MrgX1 ag	RGS4 act	MrgX1 antag	MrgX1 allo act
Cc1c(Cl)cccc1NC(=O)CS(=O)(=O)c1ccccc1	i	i	i	i	i
O=[N+]([O-])c1ccc(Nc2nc(N/N=C\c3ccc4c(c3)OCO4)nc(N3CCCCC3)n2)cc1	i	i	i	-4.55*	i
CSC1=C(C#N)C(c2ccccc2Cl)C2=C(N1)c1ccccc1C2=O (stereo unspecified)	i	32.4*	i	i	i
CCC(=O)N1CCN(c2ccc(NC(=O)c3ccco3)cc2Cl)CC1	i	nt	i	nt	nt
Cc1cc(C)cc(N=Cc2[nH]c3ccc(Br)c(Cl)c3c2O)c1	i	39.4*	i	i	i
COc1ccc(CNCC(C)NCc2ccc(OC)c(OC)c2)cc1OC (stereo unspecified)	i	i	i	i	i
O=C(NCCCn1ccnc1)C1c2ccccc2Oc2ccccc21	i	i	-7.42*	i	i
CCN(CC)CCOC(c1ccccc1)c1ccc(C)cc1 (stereo unspecified)	i	i	i	i	i
CCn1c(-c2csc(-c3ccccc3)n2)n[nH]c1=S	i	i	i	i	i
NS(=O)(=O)c1ccc(NC(=S)NNC(=O)c2ccc(Br)o2)cc1	i	i	i	i	i
CCCCNc1c(-c2cccc(-c3cc(C(C)=O)cs3)c2)nc2ccc(C)cn12	i	i	-7.08*	i	i
O=C(Cc1ccsc1)NNC(=O)c1ccccc1O	i	i	i	i	i
CN1CCc2c(sc3c2C(=O)NC(c2ccco2)N3)C1 (stereo unspecified)	i	27*	i	i	i
CC(=O)N1CN(Cc2ccccn2)Cc2c1sc1c2CCCC1	i	i	i	i	i
O=C(NN1C(=O)c2ccccc2NC1c1ccoc1)c1ccc([N+](=O)[O-])cc1 (stereo unspecified)	i	i	i	-4.63*	i
Cc1ccccc1Cn1c(=O)n(C)c(=O)c2sccc21	i	i	i	i	i
CC(C)CN(CC(C)C)S(=O)(=O)N1CCC(C(=O)NCCc2ccc(Cl)cc2)CC1	i	i	i	-7.56*	i
CCOC(=O)c1c2c3c(cccc3n(C)c1=O)C(=O)c1ccccc1-2	i	i	i	i	i
COc1ccc(C(=O)N/N=C/c2ccc(OC)c(COc3ccc(F)cc3F)c2)cc1	i	i	i	i	i
O=S(=O)(Nc1nnc(C(F)(F)F)s1)c1ccc(Cl)cc1	i	i	i	i	i
O=C(CNS(=O)(=O)c1ccc([N+](=O)[O-])cc1)N/N=C\c1ccc(O)cc1	i	i	i	-6.05*	9.15*
CC1CC(C)CN(C(=O)c2ccc3c(c2NCCO)C(=O)c2ccccc2C3=O)C1 (stereo unspecified)	i	i	i	i	13.9*
Cc1nc2sc(C(=O)c3ccccc3)c(N)c2c(C)c1C	i	i	i	i	i
Cn1c(N)c(C(=O)CN2CCc3ccccc3C2)c(=O)n(C)c1=O	i	i	i	i	i
O=C1/C(=C\c2ccc(O)cc2)SC(=S)N1/N=C/c1ccc(O)cc1	i	39.1*	i	i	i
CC(=O)c1ccc(N2CCN(S(=O)(=O)c3c(C(=O)N4CCCC4)c(C)n(C)c3C)CC2)cc1	i	i	i	i	i
Cc1ccccc1CS(=O)(=O)Cc1ccc(C(=O)NCCc2ccccc2)o1	i	i	i	i	i
NC(=O)c1ccc(SCC(=O)OCC(=O)N2CCN(C(=O)c3ccco3)CC2)c([N+](=O)[O-])c1	i	i	i	i	i
